# ChEMBL document CHEMBL2062417, “Biotinylated quercetin as an intrinsic photoaffinity proteomics probe for the identification of quercetin target proteins” (Bioorg Med Chem, 2011)
# The source made the active and inactive calls. The calls are words filed in the database; no cut-off is given here.
# Assays:
# [1] = target: Calcium/calmodulin-dependent protein kinase type II subunit beta (Homo sapiens, UniProt Q13554); experiment: Inhibition of CAMK2 using autocamtide-2 as substrate after 30 mins by PKLight assay
# Calcium/calmodulin-dependent protein kinase type II subunit beta, sequence (Q13554 whole entry): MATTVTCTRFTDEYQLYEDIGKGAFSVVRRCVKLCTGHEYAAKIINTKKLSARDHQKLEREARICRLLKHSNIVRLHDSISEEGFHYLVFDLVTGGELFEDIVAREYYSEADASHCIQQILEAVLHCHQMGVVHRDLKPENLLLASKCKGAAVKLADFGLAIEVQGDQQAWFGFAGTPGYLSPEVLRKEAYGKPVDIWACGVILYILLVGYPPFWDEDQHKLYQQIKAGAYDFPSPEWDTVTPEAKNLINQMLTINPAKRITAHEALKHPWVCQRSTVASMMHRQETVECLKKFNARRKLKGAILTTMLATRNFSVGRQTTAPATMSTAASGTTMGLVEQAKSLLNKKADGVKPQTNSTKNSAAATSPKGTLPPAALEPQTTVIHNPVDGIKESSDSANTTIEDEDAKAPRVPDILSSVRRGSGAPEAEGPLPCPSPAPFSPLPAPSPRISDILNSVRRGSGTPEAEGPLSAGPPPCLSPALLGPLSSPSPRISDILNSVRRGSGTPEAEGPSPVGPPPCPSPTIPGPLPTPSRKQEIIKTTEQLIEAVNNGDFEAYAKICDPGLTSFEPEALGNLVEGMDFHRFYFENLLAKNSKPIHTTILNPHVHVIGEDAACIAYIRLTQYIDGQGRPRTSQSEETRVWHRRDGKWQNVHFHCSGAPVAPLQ
# [2] = target: T1, Ubiquitin-like modifier-activating enzyme 1 (Homo sapiens) (UniProt P22314); experiment: Binding affinity to UBA1 in human Jurkat cells at 150 uM followed by UV irradiation for 30 mins with Wood's glass filtered medium pressure mercury arc light prior to cell lysis measured after denaturing wash by SDS-PAGE based pull down assay
# T1 sequence (whole entry): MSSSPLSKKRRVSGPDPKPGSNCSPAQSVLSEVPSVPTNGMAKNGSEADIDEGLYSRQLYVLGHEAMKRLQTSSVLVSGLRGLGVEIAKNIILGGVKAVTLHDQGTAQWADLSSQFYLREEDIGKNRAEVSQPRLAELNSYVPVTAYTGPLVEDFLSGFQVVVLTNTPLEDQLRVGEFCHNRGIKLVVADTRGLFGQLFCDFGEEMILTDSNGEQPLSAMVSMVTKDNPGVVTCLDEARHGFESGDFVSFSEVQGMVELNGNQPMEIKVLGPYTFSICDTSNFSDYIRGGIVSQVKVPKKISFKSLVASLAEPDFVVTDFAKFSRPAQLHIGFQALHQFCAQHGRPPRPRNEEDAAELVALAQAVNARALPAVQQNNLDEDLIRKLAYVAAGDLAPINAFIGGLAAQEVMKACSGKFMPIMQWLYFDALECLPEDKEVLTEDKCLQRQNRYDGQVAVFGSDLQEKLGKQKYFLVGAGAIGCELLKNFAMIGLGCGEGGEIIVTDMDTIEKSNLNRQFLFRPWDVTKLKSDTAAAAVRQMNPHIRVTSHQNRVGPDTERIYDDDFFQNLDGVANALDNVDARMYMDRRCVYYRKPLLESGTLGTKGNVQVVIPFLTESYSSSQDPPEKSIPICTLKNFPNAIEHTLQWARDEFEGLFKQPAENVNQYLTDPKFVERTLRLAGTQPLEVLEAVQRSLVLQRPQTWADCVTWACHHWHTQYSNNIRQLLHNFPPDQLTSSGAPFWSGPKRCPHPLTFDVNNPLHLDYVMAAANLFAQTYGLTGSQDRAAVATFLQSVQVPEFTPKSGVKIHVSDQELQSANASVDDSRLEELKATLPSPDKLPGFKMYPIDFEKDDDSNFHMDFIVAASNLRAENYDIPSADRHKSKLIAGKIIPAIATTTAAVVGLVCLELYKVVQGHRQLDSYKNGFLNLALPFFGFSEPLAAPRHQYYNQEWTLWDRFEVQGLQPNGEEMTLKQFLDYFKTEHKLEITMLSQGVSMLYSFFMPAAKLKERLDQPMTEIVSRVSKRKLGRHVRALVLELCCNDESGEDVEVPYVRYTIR
# Procedure, shortened: (§1)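 Jurkat cells were grown in RPMI with 10% FBS (about 15×10^6 cells) and treated 2 h with 150 μM BioQ in 3% aqueous DMSO. They were heat-shocked at 43 °C for 30 min, recovered 1 h at 37 °C, and UV-irradiated (320–400 nm, peak 365 nm, 30 min, 4 °C) before or after sonication lysis. Streptavidin-agarose capture ran 1 h. Beads were washed ≥3× with lysis buffer or 2% SDS Tris pH 7.4, boiled, run on 12% SDS-PAGE and silver-stained.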
# [3] = target: RuvB-like 2 (Homo sapiens) (UniProt Q9Y230); experiment: Binding affinity to RUVBL2 in human Jurkat cells at 150 uM followed by UV irradiation for 30 mins with Wood's glass filtered medium pressure mercury arc light prior to cell lysis measured after denaturing wash by SDS-PAGE based pull down assay; procedure, shortened: as §1
# RuvB-like 2 (Homo sapiens), sequence (Q9Y230 whole entry): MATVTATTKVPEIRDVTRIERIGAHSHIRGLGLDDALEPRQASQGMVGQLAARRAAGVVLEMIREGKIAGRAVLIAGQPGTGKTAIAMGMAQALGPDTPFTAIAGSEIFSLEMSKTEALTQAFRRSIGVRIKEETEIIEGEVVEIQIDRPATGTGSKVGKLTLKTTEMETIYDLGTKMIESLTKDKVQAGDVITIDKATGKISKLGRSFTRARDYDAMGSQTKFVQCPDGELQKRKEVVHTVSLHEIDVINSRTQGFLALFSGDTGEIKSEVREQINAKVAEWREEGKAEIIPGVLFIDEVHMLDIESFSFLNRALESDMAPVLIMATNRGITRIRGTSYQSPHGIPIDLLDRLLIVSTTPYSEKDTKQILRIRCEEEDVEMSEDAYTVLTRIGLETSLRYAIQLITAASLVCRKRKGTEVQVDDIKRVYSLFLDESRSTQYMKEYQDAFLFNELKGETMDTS
# [4] = tested on: Jurkat; experiment: Binding affinity to quercetin binding protein in human Jurkat cells at 150 uM followed by UV irradiation for 30 mins with Wood's glass filtered medium pressure mercury arc light after cell lysis by SDS-PAGE based pull down assay; procedure, shortened: as §1
# [5] = target: T1, Ubiquitin-like modifier-activating enzyme 1 (Homo sapiens); experiment: Binding affinity to UBA1 in human Jurkat cells at 150 uM followed by UV irradiation for 30 mins with Wood's glass filtered medium pressure mercury arc light prior to cell lysis measured after denaturing wash by LC-MS/MS based pull down assay
# Procedure, shortened: (§2)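 Silver-stained bands from cells irradiated before lysis were excised, destained, reduced with 10 mM DTT, alkylated with 50 mM iodoacetamide and digested with trypsin overnight. Peptides were extracted in 1% TFA/50% acetonitrile. Nano-C18 LC used a 2–50% acetonitrile gradient with 0.1% formic acid over 50 min at 260 nL/min, followed by MS/MS identification.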
# [6] = target: ATP synthase F(1) complex subunit beta, mitochondrial (Homo sapiens) (UniProt P06576); experiment: Binding affinity to ATP5B in human Jurkat cells at 150 uM followed by UV irradiation for 30 mins with Wood's glass filtered medium pressure mercury arc light after cell lysis measured after denaturing wash by SDS-PAGE based pull down assay; procedure, shortened: as §1
# ATP synthase F(1) complex subunit beta, mitochondrial (Homo sapiens), sequence (P06576 whole entry, one chain of several): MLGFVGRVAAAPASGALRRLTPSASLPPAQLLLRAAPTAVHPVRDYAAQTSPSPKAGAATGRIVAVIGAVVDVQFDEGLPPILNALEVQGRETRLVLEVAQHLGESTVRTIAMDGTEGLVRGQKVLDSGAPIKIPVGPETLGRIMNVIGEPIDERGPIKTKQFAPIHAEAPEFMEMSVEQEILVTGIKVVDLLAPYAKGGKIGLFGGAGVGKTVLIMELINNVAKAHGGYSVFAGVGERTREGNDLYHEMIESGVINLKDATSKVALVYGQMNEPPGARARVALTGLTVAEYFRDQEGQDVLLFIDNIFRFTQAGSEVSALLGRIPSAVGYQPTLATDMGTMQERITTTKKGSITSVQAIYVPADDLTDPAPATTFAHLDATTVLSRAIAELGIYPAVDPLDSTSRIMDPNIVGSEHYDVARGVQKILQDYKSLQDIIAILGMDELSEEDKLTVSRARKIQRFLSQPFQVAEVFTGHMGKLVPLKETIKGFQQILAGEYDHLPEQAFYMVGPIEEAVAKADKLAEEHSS
# [7] = target: Actin, cytoplasmic 1 (Homo sapiens) (UniProt P60709); experiment: Binding affinity to ACTB in human Jurkat cells at 150 uM followed by UV irradiation for 30 mins with Wood's glass filtered medium pressure mercury arc light prior to cell lysis measured after denaturing wash by LC-MS/MS based pull down assay; procedure, shortened: as §2
# [8] = species: Homo sapiens; experiment: Binding affinity to CK2 at 150 uM after 30 mins by silver staining based pull down assay
# Procedure, shortened: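 CK2 (17.5–70 nM) was mixed with 150 μM BioQ in 400 μL 10 mM PBS pH 7.2 with protease inhibitors, with or without 10 mM MgCl2 and 2 μM ATP. Samples were irradiated 30 min on ice (320–400 nm, peak 365 nm) or left unirradiated. Capture was on streptavidin agarose for 1 h, with washes in lysis buffer or 2% SDS Tris buffer, then boiling, SDS-PAGE and silver staining.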
compound,measurement,setting,value
O=C(CCCC[C@@H]1SC[C@@H]2NC(=O)N[C@@H]21)NCCOCCOCCNC(=O)COc1cc(O)c2c(=O)c(O)c(-c3ccc(O)c(O)c3)oc2c1,IC50,[1],25.9 µM
same,Activity,[2],Active
same,Activity,[3],Active
same,Activity,[4],Active
same,Activity,[5],Active
same,Activity,[6],Active
same,Activity,[7],Active
same,Activity,[8],inactive
